A selection: hits, their analogues and other compounds. The true share with any hit is near 2.1%.
RanGTP-Impb inh = inhibitors of RanGTP-importin-beta interaction, primary screen, biochemical, FRET, CFP-Ran, YFP-importin-beta, homogeneous. cell-free CFP-Ran/YFP-importin-beta FRET ratio. inhibition, % (test concentration not listed). actives 1.1% (n = 300,000);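 active means more than half of the replicate wells show a fall in the fluorescence ratio signal beyond about 16%, limit read from the data, passing the limit was not always enough; inconclusive means exactly half of the replicate wells pass the set limit; inactive means fewer than half of replicates pass the limit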;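 further: 0% = DMSO wells and 100% = Ran loaded with GDP instead of GTP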
Tb hexokinase = T. brucei hexokinase 1 inhibition. recombinant TbHK1, G6PDH-coupled NADH A340. inhibition, % at 10 µM. actives 0.11% (n = 220,000). AID 1430;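 active means inhibition of 50% or more in the single-dose primary screen; inactive means inhibition below 50%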
p97 ATPase inh = blocks human p97 ATPase activity; recombinant p97 ATPase, Kinase-Glo ATP luminescence, 3 h; inhibition, % at 8 µM; actives 0.42% (n = 220,000); AID 1481; in the data active means inhibition above about 15%;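 further: 0% = DMSO vehicle and 100% = wells lacking enzyme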
Runt-CBFb FRET = Runt domain-CBFb interaction inhibition; Q01196+Q13951; Cerulean-Runt/Venus-CBFb FRET ratio 530/480, 1 h; inhibition, % at 20 µM; actives 0.46% (n = 220,000);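 active means inhibition over about 50% at 20 µM in the single-dose screen, limit read from the data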;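 further: 0% = DMSO wells and 100% = excess unlabeled CBFb competitor control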
Target sequence (Q01196 whole entry, looked up, the tested form may be a part): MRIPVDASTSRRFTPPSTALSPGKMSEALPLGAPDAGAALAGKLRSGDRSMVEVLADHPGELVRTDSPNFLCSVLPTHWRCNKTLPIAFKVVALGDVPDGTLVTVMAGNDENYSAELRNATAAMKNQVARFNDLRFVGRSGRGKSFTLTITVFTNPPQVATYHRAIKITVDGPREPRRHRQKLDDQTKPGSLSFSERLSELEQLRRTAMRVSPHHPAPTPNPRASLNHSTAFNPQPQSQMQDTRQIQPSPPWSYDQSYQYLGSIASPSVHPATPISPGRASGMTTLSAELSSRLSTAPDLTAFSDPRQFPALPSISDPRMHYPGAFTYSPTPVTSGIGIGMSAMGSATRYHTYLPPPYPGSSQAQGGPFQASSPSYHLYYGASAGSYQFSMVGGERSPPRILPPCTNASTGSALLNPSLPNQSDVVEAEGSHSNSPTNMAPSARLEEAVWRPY
Target sequence (Q13951 whole entry, looked up, the tested form may be a part): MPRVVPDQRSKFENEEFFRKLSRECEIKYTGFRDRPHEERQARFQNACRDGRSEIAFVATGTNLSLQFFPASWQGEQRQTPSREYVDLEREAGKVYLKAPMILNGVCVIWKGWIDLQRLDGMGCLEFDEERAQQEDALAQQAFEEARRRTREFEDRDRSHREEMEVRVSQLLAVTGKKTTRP
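Measured by: fluorescence energy transfer, 422 nm excitation, 530/480 nm emission; test system: Cerulean-tagged RUNX1 Runt domain (FRET donor) fusion protein; buffer or medium: Tris pH 7.5 buffer with BSA; compound: one dose, 20 µM compound, 1% DMSO; times: two 1 h room-temperature incubations shielded from light; benchmarks: unlabeled CBFb 5 µM, positive control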
Runt-SMMHC FRET = Runt domain-CBFb-SMMHC interaction inhibition; inhibition, % at 20 µM; actives 0.74% (n = 220,000); Q01196+Q13951; AID 1434; Cerulean-Runt/Venus-CBFb-SMMHC FRET ratio 530/480, 1 h;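 active means mean inhibition across duplicate retests at 20 µM reaching about 50%, limit read from the data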;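 further: 0% = DMSO wells and 100% = wells with excess untagged CBFb-SMMHC; inhibitors lower the FRET ratio by blocking Runt binding to CBFb-SMMHC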
Hck Nef HTS = inhibitors of human Hck kinase activated by Nef. Recombinant Hck-YEEI plus Nef, Z-Lyte FRET kinase assay. actives 0.68% (n = 220,000). inhibition, % at 20 µM;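 active means Hck-Nef kinase inhibition above about 50%, limit read from the data; inactive means inhibition below that limit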;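 further: 0% = DMSO with Hck plus Nef and 100% = Hck alone without Nef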
The depositor's hits bear a star; ? = inconclusive; . = not tested or not shown.

SMILES | RanGTP-Impb inh | Tb hexokinase | p97 ATPase inh | Runt-CBFb FRET | Runt-SMMHC FRET | Hck Nef HTS
N#C/C(=C\c1ccccc1)C(=O)NCc1ccc(F)cc1 | 1 | . | . | . | . | .
NC(=O)c1ccccc1N/C=C/C(=O)c1ccc(Cl)cc1Cl | 44* | -24 | -15 | 5 | 16 | 5
CC1(OC(=O)C2CCCC2)C(=O)C=C2C=C(c3ccsc3)N(C(CO)CO)C=C2C1=O (configuration not stated) | 18* | -29 | . | 3 | 28 | 22
Cc1ccc(-c2cc(-c3ccccc3)[nH]c(=S)c2C#N)cc1 | -1 | -10 | 4 | 5 | 1 | 1
O=c1[nH]c(Nc2ccccc2Cl)cc2ccccc12 | 39* | . | . | . | . | .
CC(=O)c1sc(C(C)(C)C)cc1NC(=O)CCC(=O)O | -1 | 24 | 2 | 1 | 0 | 8
COC(=O)/C(=N\OCc1ccc(C#N)cc1)c1c(C)nn(C)c1C | 4 | . | . | . | . | .
COc1ccc(NC(=O)/C(Cl)=C(/Cl)S(=O)Cc2ccc(Cl)cc2)cn1 (configuration not stated) | . | -1 | 20* | 39 | 24 | 21
CCOC(=O)c1cc2c(ccn2C)n1CC(=O)N1CCCC(C)C1 (configuration not stated) | 24* | -6 | 1 | 23 | -15 | 1
C/C(O)=C(/C=Nc1ccccc1)C(=O)Nc1ccccc1 | 2 | -3 | -3 | -3 | 0 | 16
CC1(C)CC(=O)C2=C(C1)OC(N)=C(C#N)[C@@H]2c1ccccc1[N+](=O)[O-] | 49* | -22 | 12 | 94* | 50 | 0
CC1=NN(C(C#N)c2ccccc2C)C(C)(C)C1 (configuration not stated) | 2 | 2 | 1 | 75* | 2 | -31
CCOC(=O)c1cc2c(=O)n3ccccc3nc2n(CCCOC)c1=NC(C)=O | . | -9 | -2 | 56* | -19 | 173*
CNc1ccc(Br)cc(C(=O)/C=C/c2ccc(OC)cc2)c1=O | -3 | -22 | 5 | 8 | -3 | 28
COC(=O)[C@H]1[C@H]2C[C@H]3c4[nH]c5ccccc5c4CCN3C[C@H]2CC[C@@H]1O | 43* | . | . | . | . | .
CCN(CC)c1ccc2c(c1)oc(=O)c1c(Cl)cc(=O)oc12 | 67* | 3 | 7 | 18 | 62* | 25
COc1ccc(-c2ccc(-c3noc(-c4ccccc4C)n3)c(OC)n2)cc1 | 23* | -23 | 2 | 5 | 11 | 2
CCOC(=O)CNC(=O)CSc1cc(C)nc2ccc(OC)cc12 | 1 | -11 | 2 | 0 | 4 | 15
C=CCc1cc(/C=C/c2nc(O)c([N+](=O)[O-])c(=O)[nH]2)cc(OC)c1O | 34* | -11 | 4 | 38 | 80* | 32
CCCCCOC(=O)CSc1nnc(-c2cc(OC)c(OC)c(OC)c2)o1 | -2 | 6 | -9 | -4 | -3 | -7
CN1CCN(S(=O)(=O)c2cccc(C(=O)N(C)CC(=O)Nc3ccc(F)c(F)c3F)c2)CC1 | 5 | . | . | . | . | .
CCCCC1OC23CCCCC2C(C#N)(C(=N)O3)C1(C#N)C#N (configuration not stated) | 24* | -4 | -8 | 19 | 32 | 1
CCOC(=O)c1c(NC(=O)CN2CCCCC2)sc2c1CCN(C(=O)OCC)C2 | 6 | -8 | -2 | -12 | -9 | 6
COC(=O)c1ccccc1NC(=S)NC(=O)c1cccc2ccccc12 | 8 | -6 | 34* | -1 | 11 | -1
O=C(CN(C(=O)Cn1nnc(-c2ccc(F)cc2)n1)c1cccc(F)c1)NC1CCCC1 | -15 | . | . | . | . | .
SMILES | RanGTP-Impb inh | Tb hexokinase | p97 ATPase inh | Runt-CBFb FRET | Runt-SMMHC FRET | Hck Nef HTS
CCOc1ccc(/C=C(\C(=O)O)c2ccc(S(=O)(=O)N3CCOCC3)s2)cc1OC | 104* | -21 | -2 | 15 | 69* | -8
Cn1c(=O)c2c(nc(NCC3CCCC(CN)C3)n2Cc2ccc(Cl)cc2Cl)n(C)c1=O (configuration not stated) | 5 | . | . | . | . | .
Nc1nc2c(s1)CCc1c-2cnn1-c1ccccc1 | 5 | 39 | 16* | 30 | 32 | -2
Cc1[nH]nc2c1C(c1ccc(-c3ccc(Cl)cc3)o1)C(C#N)=C(N)O2 (configuration not stated) | 12 | -2 | 0 | -63 | 21 | 0
O=C(NNc1c2ccccc2nc2ccccc12)c1cccc(O)c1 | ? | -8 | 5 | 22 | 35 | 1
C=CCn1cc(-c2ccccc2)cc(C#N)c1=O | -7 | -19 | -1 | 2 | 6 | 3
CCN=C(NS(=O)(=O)c1ccc(Br)cc1)c1ccc(Cl)cc1 | 3 | -2 | 0 | -2 | -2 | 29
CCOc1ccc(C2=C/C(=C/c3cccnc3)C(=O)O2)cc1 | 29* | -11 | 0 | 12 | 78 | -3
CCN(CC)S(=O)(=O)c1cccc(C(=O)/C=C2/N(C)c3ccccc3C2(C)C)c1 | 27* | 6 | 1 | 9 | 12 | 8
O=C(NC1CCC(O)CC1)c1cccnc1Sc1ccccc1Cl (configuration not stated) | 2 | . | . | . | . | .
CCOC(=O)CC(=O)CSc1nc2c(cc1C#N)CCCCCC2 | 14 | . | . | 40 | 50* | .
COc1ccc(CC(=O)N/N=C(\C)c2cccs2)cc1 | 3 | . | . | . | . | .
COc1ccc(-c2ccc(C(c3c(C)[nH][nH]c3=O)c3c(C)[nH][nH]c3=O)o2)c([N+](=O)[O-])c1 | . | 2 | 15* | 20 | 5 | 22
CC(=O)c1cn(CCOc2ccc(F)cc2)c2ccccc12 | -5 | . | . | . | . | .
CN(C(=O)COC(=O)c1cc([N+](=O)[O-])ccc1Cl)c1ccccc1 | 2 | . | . | . | . | .
CCCCCCc1cc2cc(-c3nnc(-c4ccccc4OC)o3)c(=O)oc2cc1O | 136* | -9 | 4 | 18 | 58* | 3
COc1ccccc1C(=O)NC(=S)NNC(=O)c1sc2ccccc2c1Cl | 49* | 4 | -2 | 0 | -4 | 0
CC(C)CN(Cc1c(O)ccc2c3c(c(=O)oc12)CCC3)CC(C)C | 1 | -28 | -3 | 39 | 100* | 49
Cc1ccc(-n2nc(C)c(NS(=O)(=O)c3ccccc3)c2C)cc1C | 36* | 0 | 1 | -1 | 2 | -2
CN(Cc1c(C(=O)N/N=C/c2cccs2)nnn1-c1nonc1N)c1ccccc1 | -2 | . | . | . | . | .

From PubChem
